The record followed here is ChEMBL document CHEMBL5346974, “Discovery of 5-Phenylpyrazolopyrimidinone Analogs as Potent Antitrypanosomal Agents with In Vivo Efficacy” (J Med Chem, 2023).

Holding throughout (type): functional, organism-based
Assay [1] deals with Trypanosoma brucei brucei. Briefly: In vivo antitrypanosomal activity against Trypanosoma brucei brucei infected stage-I mouse model of HAT assessed as clearance of peripheral blood parasites at 50 mg/kg, po twice daily for 5 consecutive days measured for 60 days of post infection. The following applies: time 60.0 day. In outline:
(§1)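 Mice in groups of three were infected IP with 10^4 T. b. brucei Squib 427 […]. Parasitemia was checked by tail-vein blood microscopy up to 63 dpi, plus SL RNA qPCR on survivors.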

Assay [2] deals with Trypanosoma brucei brucei. Briefly: In vivo antitrypanosomal activity against Trypanosoma brucei brucei infected stage-I po dosed mouse model of HAT assessed as clearance of parasitemia treated twice daily for 5 consecutive days. The following applies: dose 6.25-50 mg/kg, time 5.0 day. The essentials: as §1
Assay [3] concerns Trypanosoma brucei brucei. Briefly: In vivo antitrypanosomal activity against Trypanosoma brucei brucei infected stage-I mouse model of HAT assessed as clearance of peripheral blood parasites at 50 mg/kg, po twice daily for 5 consecutive days. The following applies: time 5.0 day. The essentials: as §1

The source made the active and inactive calls. The calls are words filed in the database; no cut-off is given here.

On to `CC(C)c1n[nH]c2c(=O)[nH]c(-c3ccc(F)cc3)nc12`, for which, in assay [1], the result was Active. For the same compound, the Activity entry in assay [2] is “Dose-Dependent Effect”. Consider `Cc1ccc(C(=O)Nc2ccc(S(=O)(=O)O)c3cc(S(=O)(=O)O)cc(S(=O)(=O)O)c23)cc1NC(=O)c1cccc(NC(=O)Nc2cccc(C(=O)Nc3cc(C(=O)Nc4ccc(S(=O)(=O)O)c5cc(S(=O)(=O)O)cc(S(=O)(=O)O)c45)ccc3C)c2)c1`, for which the outcome in assay [3] was Active.
